Shown are actives, neighbours in structure and some others; about 3.8% of the full set was active somewhere.
KCNQ1 act: potentiates or activates the human KCNQ1 potassium channel; CHO-K1 KCNQ1, thallium flux FluxOR fluorescence; hits give high values; B-score at 10 µM; hit rate 0.35% among 310,000; AID 2648; P51787;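 active = fluorescence ratio B-score, a plate-corrected score, at least three library SD, with initial intensity B-score within 5 SD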
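Doses: Single concentration per compound, DMSO matched to controls | Test system: KCNQ1-transfected CHO-K1 cells | Timing: 90 min dye loading and 20 min compound exposure, both at room temperature | Measured by: Kinetic FluxOR thallium fluorescence, 10-s 1-Hz baseline, 110-s post-stimulus read | Medium: Assay buffer with matched DMSO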
hERG rescue: hERG (human) protection from proarrhythmic block. AID 1511. hit rate 0.51% among 310,000. Q12809. activation (rescue from dofetilide block), less the hit threshold, % at 10 µM. CHO-hERG, FluxOR thallium flux, dofetilide IC70 present;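 active = activation above the mean of controls blocked by dofetilide plus 5 SD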;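 also: thallium influx through hERG after potassium depolarization seen as dye fluorescence rise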
KCNK3 block: human KCNK3 channel inhibition, primary screen. AID 602410. B-score at 10 µM. hit rate 0.84% among 340,000. CHO-KCNK3 thallium flux, FluxOR fluorescence; hits give low values;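 active = B-score under library mean minus 4 SD, starting fluorescence ratio at most library mean plus 5 SD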;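 also: more negative B-score means stronger inhibition of thallium flux through KCNK3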
Kir21 block: blocks the mouse Kir2.1 inward-rectifier potassium channel; P35561; HEK293-Kir2.1, FluxOR thallium flux fluorescence; hits give low values; B-score at 10 µM; hit rate 0.85% among 310,000;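 active = fluorescence ratio B-score at or below minus 3 SD of library scores, with starting-brightness B-score within 2 SD, cut at about -4.2 in these data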;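 also: channel flux triggered by added potassium and thallium sulfate stimulus; B-score of peak minus minimum fluorescence over baseline after thallium stimulus; more negative B-score means stronger Kir2.1 block with less thallium influx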
Target sequence (P35561 whole entry, looked up): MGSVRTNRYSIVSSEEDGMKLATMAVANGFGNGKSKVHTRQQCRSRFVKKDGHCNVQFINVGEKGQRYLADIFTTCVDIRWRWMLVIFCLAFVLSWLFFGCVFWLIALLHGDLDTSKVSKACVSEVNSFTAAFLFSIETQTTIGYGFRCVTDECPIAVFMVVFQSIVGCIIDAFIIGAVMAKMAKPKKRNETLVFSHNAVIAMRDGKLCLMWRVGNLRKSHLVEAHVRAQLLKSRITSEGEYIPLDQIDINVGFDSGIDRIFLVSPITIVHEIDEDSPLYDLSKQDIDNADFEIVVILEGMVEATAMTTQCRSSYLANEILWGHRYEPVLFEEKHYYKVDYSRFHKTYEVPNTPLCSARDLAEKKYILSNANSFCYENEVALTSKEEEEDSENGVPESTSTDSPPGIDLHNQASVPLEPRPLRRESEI
KCNQ1 inh: blocks the human KCNQ1 potassium channel. hit rate 1.3% among 310,000. B-score at 10 µM. CHO-K1 KCNQ1, FluxOR thallium flux fluorescence; hits give high values. P51787;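 active = compounds whose thallium flux B-score, printed positive for inhibition, exceeds three library SD while starting fluorescence stays within three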;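 also: channel opened by potassium depolarization with thallium stimulus after 20 min compound exposure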
KCNK9 block: inhibitors of human KCNK9 two-pore domain potassium channel; Q9NPC2; hit rate 1.2% among 310,000; HEK293 KCNK9, FluxOR thallium flux fluorescence; hits give low values; AID 488922; B-score at 10 µM;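 active = ratio B-score over 3 SD below the library mean, with starting fluorescence within 5 SD of its mean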;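 also: negative B-score means less thallium flux so channel inhibition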
KCNK9 block conf: confirmation of human KCNK9 potassium channel inhibitors | shares compounds with KCNK9 block | HEK293 KCNK9 cells, FluxOR thallium flux fluorescence | inhibition, % at 10 µM | hit rate 43% among 4,900 | AID 492992;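 active = thallium signal inhibited by more than 5 SD of the compound-free buffer control wells, on both duplicate plates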;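 also: 0% = assay buffer control wells without compound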
Kir21 sel: selectivity of KCNK9 modulators against mouse Kir2.1; hit rate 4% among 4,900; inhibition, % at 10 µM; AID 492993; Kir2.1 cells, FluxOR thallium flux fluorescence; shares compounds with KCNK9 block;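 active = thallium signal drop more than 5 SD beyond the mean of the no-compound control wells, seen in both duplicate plates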;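 also: signal is fluorescence rise after thallium addition divided by baseline fluorescence; plate controls were assay buffer only for no effect and full block by chlorpromazine control for full effect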
HEK293 Tl ctr: second check of KCNK9 modulator effects in non-induced HEK293 cells; inhibition, % at 10 µM; AID 492997; shares compounds with KCNK9 block; hit rate 40% among 4,900; FluxOR thallium flux;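 active = thallium signal drop beyond 5 SD of the untreated control mean, on both duplicate plates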;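 also: plate controls were buffer only IC0 wells for no effect and SID17386958 at its maximal inhibitory level for full effect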
KCNK3 inh conf: human KCNK3 channel inhibition, confirmation assay | shares compounds with KCNK3 block | CHO-KCNK3 thallium flux, FluxOR fluorescence; 0% buffer, 100% carvedilol maximal block | ratio percent of control, % at 10 µM | hit rate 99% among 2,400 | AID 651638;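 active = ratio percent of control, averaged over triplicates, above buffer control mean plus 5 SD, cut at about 64% in these data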;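 also: ratio is the fluorescence rise from min to max over baseline after thallium stimulus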
KCNK3 noninduced: KCNK3 inhibitor counter-screen hit in non-induced cells | shares compounds with KCNK3 block | non-induced KCNK3 parental cells, FluxOR thallium flux; hits give low values | thallium flux ratio (lower = more inhibition) at 10 µM | hit rate 40% among 2,400 | AID 651747;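 active = thallium flux ratio, averaged over three wells, more than 5 SD below the buffer control mean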;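 also: host cells are CHO cells without KCNK3 induction; ratio is peak minus trough fluorescence over baseline then normalized to buffer controls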
Starred values were filed as active, the others as inactive; i = inactive; . = not tested or not shown.

SMILES	KCNQ1 act	hERG rescue	KCNK3 block	Kir21 block	KCNQ1 inh	KCNK9 block	KCNK9 block conf	Kir21 sel	HEK293 Tl ctr	KCNK3 inh conf	KCNK3 noninduced
Cc1ccn2c(CNCC3COCCO3)c(C(=O)N3CCCCCC3)nc2c1 (stereo not drawn)	i	-9	i	0	i	i	.	.	.	.	.
CC(C)C[C@H](NC(=O)c1nc[nH]c1C(=O)NCC(=O)OCc1ccccc1)C(=O)OCc1ccccc1	i	-23	i	0.11	i	i	i	i	i	.	.
CN(c1ccccc1)S(=O)(=O)c1cccc2ccccc12	i	-6	-10*	-3	i	-9*	39%*	i	30%*	113*	i
C#CCN(Cc1ccco1)C(=O)c1cc(COc2ccc(F)cc2Cl)on1	i	-7	-11*	-0.03	i	-9.3*	i	i	34%*	115*	0.15*
C=CCSc1nc2sc3c(c2c(=O)n1CC)CCc1ccccc1-3	i	0	i	-0.7	i	i	i	i	i	.	.
O=Cc1c(OCc2ccccc2)ccc2ccccc12	i	-9	-11*	0	i	-17*	64%*	i	50%*	113*	0.15*
COC(=O)CSc1nc(N2CCCCC2)c2c(c1C#N)CCCC2	i	4	-11*	-2	i	-10*	38%*	i	35%*	104*	i
Cc1c(C(=O)CN2CCN(c3ccccc3)CC2)c2ccccc2n1C	i	-6	i	0.56	i	i	i	i	i	.	.
COc1ccccc1C(=O)Nc1ccc(S(=O)(=O)N(C)c2ccccc2)cc1	i	-2	-9.3*	0.19	i	-9.1*	48%*	i	i	106*	i
O=C(C1CCN(S(=O)(=O)c2ccc(Br)s2)CC1)N1CCc2ccccc21	i	-11	i	0.31	i	i	i	i	i	.	.
Cc1sc(NC(=O)c2ccco2)c(CN2CCN(c3ccc(F)cc3)CC2)c1C	i	-11	-10*	-0.96	i	-15*	i	i	29%*	110*	0.15*
CC(C)(C)n1nnnc1C(c1ccccn1)N(Cc1ccccc1)Cc1ccc(Cl)cc1 (stereo not drawn)	i	0	-9.2*	0.96	i	-16*	60%*	i	46%*	100*	0.15*
COc1c(C)cc(C(=O)C2CCCN(C(=O)c3ccc4[nH]ccc4c3)C2)cc1C (stereo not drawn)	i	-22	i	0.69	i	i	i	i	i	.	.
OC[C@@H]1[C@@H](c2ccc(Cl)cc2)C(c2ccc(F)cc2)=NN1c1ccccc1	.	.	i	.	.	.	.	.	.	.	.
CC(C)(C)n1nnnc1C(c1cccs1)N1CCCC2(CCCCC2)C1 (stereo not drawn)	i	-5	-9.1*	2.4	i	-17*	40%*	i	40%*	125*	0.13*
CC(=O)NC(CC(=O)O)c1ccc([N+](=O)[O-])cc1 (stereo not drawn)	i	-9	i	-0.33	i	i	.	.	.	.	.
CCc1ccc(-c2cc(C)no2)cc1S(=O)(=O)N1CCOc2ccc(C)cc21	i	-8	-11*	0.43	i	-8.9*	48%*	i	33%*	125*	0.16*
O=S1(=O)C=C(Oc2ccc3ccccc3c2)c2ccccc21	i	-16	-9.7*	0.26	i	-9.6*	40%*	i	42%*	107*	i
CCCc1cc(C(=O)Nc2cc(C)ccc2O)no1	i	-4	i	0.07	i	i	.	.	.	.	.
O=C(c1cc(F)ccc1F)C1CCCN(C(=O)c2cccs2)C1 (stereo not drawn)	i	-3	i	-1.4	i	i	.	.	.	.	.
Cc1cccc(C)c1NC(=S)N(C)CCc1ccccn1	i	-7	i	0.65	i	i	.	.	.	.	.
O=C/C(=C\Nc1ccccn1)c1nc2cc(Cl)ccc2o1	i	-10	i	-2.1	i	-8.5*	35%*	i	i	114*	i
Cc1cccc(-c2nnc(-c3cccc(NC(=O)Cc4cccs4)c3)o2)c1	i	0	-16*	-0.13	i	-17*	54%*	i	30%*	148*	0.14*
CCC(Oc1ccccc1)C(=O)Nc1ccccc1N1CCCC1 (stereo not drawn)	i	-12	-13*	-5.5*	i	-11*	59%*	45%*	74%*	111*	i
COC(=O)C1=C(C)N=C2SC(C#N)=C(N)N2C1c1ccc(OCc2ccccc2)cc1 (stereo not drawn)	i	-6	-9.9*	-2.4	i	-17*	74%*	i	52%*	97*	0.15*
SMILES	KCNQ1 act	hERG rescue	KCNK3 block	Kir21 block	KCNQ1 inh	KCNK9 block	KCNK9 block conf	Kir21 sel	HEK293 Tl ctr	KCNK3 inh conf	KCNK3 noninduced
CC1SC(=S)N(c2ccc(N(C)C)cc2)C1=O (stereo not drawn)	i	-11	i	-0.21	i	i	.	.	.	.	.
CCCOc1ccccc1Cn1c(=O)oc2ccc(C)cc21	16*	-18	-8.7*	-1	i	-10*	52%*	i	46%*	115*	i
O=C(CN(C(=O)c1ccccc1Cl)C1CCCCC1)Nc1ccc(Cl)c([N+](=O)[O-])c1	i	-15	i	-0.37	8*	-11*	36%*	i	29%*	98*	0.16*
Cc1cc(/C=N/NC(=O)c2cccs2)c(C)n1-c1ccccc1	i	-10	-10*	1.1	i	-10*	43%*	i	i	118*	0.14*
Cc1cc(-c2ccc(C(C)C)c(S(=O)(=O)N3CCC(C)CC3)c2)on1	i	-6	-17*	-0.02	15*	-17*	66%*	i	53%*	75*	i
Cc1cc(C)c(-c2csc(NC(=O)/C=C/c3cccs3)n2)c(C)c1	i	-5	i	-0.01	i	i	i	i	i	.	.
Cc1ccc(SCc2ccc(C(=O)N3CCCCC3)cc2)cc1	i	-6	i	0.86	i	i	i	i	i	.	.
